# Assay results collected from several papers.
# Target: Serine/threonine-protein kinase N1 (PKN1, Homo sapiens, UniProt Q16512)
SMILES,assay,setting,remaining binding
O=C(NCCCN1CCOCC1)c1ccc(Nc2ncc(Cl)c(-c3ccc(Cl)s3)n2)cc1,"binding, competition with immobilised ligand",1 µM,39%
COc1cnc(Nc2cccc(S(N)(=O)=O)c2)nc1N1CCN(c2ccccc2)C(=O)C1,"binding, competition with immobilised ligand",1 µM,98%
CN(C)c1nccc(-c2cnn3ncccc23)n1,binding,1 µM,98%
O=C(c1ccc(Nc2ncc(Cl)c(-c3cc4ccccc4s3)n2)cc1)N1CCC(N2CCCC2)CC1,"binding, competition with immobilised ligand",1 µM,3.4%
CN(C)c1ncc(F)c(-c2cnn3ncccc23)n1,binding,1 µM,100%
FC(F)(F)Oc1cccc(-c2cnc3ccc(-c4ccncc4)nn23)c1,"cell-free assay, competition with immobilised ligand",5 µM,67%
CCOCCn1cc(C(=O)Nc2ccc(-n3nc(-c4cccnc4)cc3C(F)(F)F)cn2)ccc1=O,"cell-free assay, competition with immobilised ligand",1 µM,76%
N[C@H]1CCN(c2nccc(-c3cnn4ncccc34)n2)C1,binding,1 µM,86%
O=C(c1ccc(Nc2ncc(Cl)c(-c3ccc(Cl)s3)n2)cc1)N1CCC(N2CCCC2)CC1,"binding, competition with immobilised ligand",1 µM,25%
CN(C)c1nccc(-c2cnc3ncccn23)n1,binding,1 µM,100%
Cc1nc(N2CC[C@@H](O)C2)ncc1-c1cc(C(F)(F)F)cc2[nH]ncc12,"binding, competition with immobilised ligand",1 µM,100%
CNC(=O)[C@@H]1CC[C@@H](n2c(-c3ccc4cnccc4c3)nc3ccc(C(=O)NCc4cccc(C(N)=O)c4)cc32)C1,"binding, competition with immobilised ligand",1 µM,92%
Cc1cc(C)c(-n2ccn3nc(-c4cccnc4)cc23)cc1NC(=O)c1cc(C#N)cc(S(F)(F)(F)(F)F)c1,"cell-free assay, competition with immobilised ligand",0.1 µM,96.7%
Cc1cnn2ncc(-c3ccnc(N(C)C)n3)c2c1,binding,1 µM,99%
CCc1ccccc1C(=O)Nc1n[nH]c2c(C)c(F)c(C3C(C#N)=C(C)N(C)C(C)=C3C#N)cc12,"cell-free assay, competition with immobilised ligand",1 µM,100%
O=C(NCC1CCOCC1)c1n[nH]cc1NC(=O)c1c(F)cccc1F,"binding, competition with immobilised ligand",1 µM,100%
O=C1CCc2cc(Nc3cc(OC4CCOCC4)c([N+](=O)[O-])cc3Cl)ccc2N1,"cell-free assay, competition with immobilised ligand",1 µM,100%
F[C@@H]1CCN(c2nccc(-c3cnn4ncccc34)n2)C1,binding,1 µM,100%
COc1ccc2cc(OCC3(C(=O)O)CN(C(=O)c4ccc(F)cc4)C3)ccc2c1,"cell-free assay, competition with immobilised ligand",1 µM,100%
COc1ccnn2ncc(-c3ccnc(N(C)C)n3)c12,binding,1 µM,74%
CN(C)c1ncnc(-c2ccc3nc(Nc4cc(CN5CCN(C(=O)CC(F)(F)F)CC5)ccn4)[nH]c3c2)c1Cl,"cell-free assay, competition with immobilised ligand",1 µM,100%
COc1ncc2cc3ccccc3nc2c1C#N,"cell-free assay, competition with immobilised ligand",5 µM,100%
